For 33 molecules, EC50 results are on record in ChEMBL document CHEMBL1137134, “Novel thiophenes and analogues with anthelmintic activity against Haemonchus contortus” (Bioorg Med Chem Lett, 2004).

Each structure is given as a SMILES string. Where only a bound is given, the exact number is not on record here.

Common to all, as to type: functional, organism-based
Assay [1] relates to Haemonchus contortus. Nature of the assay: In vitro anthelmintic activity against Haemonchus contortus after 2 hr of incubation using larval mobility assay. An outline of the steps:
(§1)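 L3 larvae (30–40/well) incubated with compound at 27 °C for 2 or 24 h, then moved to an insert whose wells have a nylon mesh (40 µm pores) under 2% low-melt agar. After 4 h more, larvae that migrated through the barrier were counted. Primary screen at 100 ppm, with >50% motility inhibition counted as active. EC50 from 2-fold serial dilutions, 200 to 0.2 µM.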

Assay [2] concerns Haemonchus contortus. Nature of the assay: In vitro anthelmintic activity against Haemonchus contortus after 24 hr of incubation using larval mobility assay. The gist of the method:
as §1

The test system of assay [3] is Haemonchus contortus. Kind of assay: In vitro anthelmintic activity against Haemonchus contortus after 24 hr of incubation using larval mobility assay; NA denotes <50% inhibition of […] at 100 ppm. The gist of the method: (§2)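 H. contortus L3 larvae (30–40/well) exposed to compound at 27 °C for 2 or 24 h, then moved to an insert with a 40 µm nylon mesh under 2% low melt agar. After a further 4 h, larvae that migrated through the barrier were counted. EC50 from 2-fold serial dilutions, 200 to 0.2 µM. Primary screen at 100 ppm, 24 h; >50% motility inhibition counted as active.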

Assay [4] has as its system Haemonchus contortus. Kind of assay: In vitro anthelmintic activity against Haemonchus contortus after 2 hr of incubation using larval mobility assay; NA denotes <50% inhibition of mortality at 100 ppm. An outline of the steps:
as §2

Consider `CNc1nc(-c2ccccc2)cs1`, for which the results for the EC50 in the assay with Haemonchus contortus [1] and with Haemonchus contortus [2] were 46 µM and 65 µM, respectively.
For `CCSc1cc(-c2ccc([N+](=O)[O-])cc2)cs1`, in that order: 193 µM and 15 µM.
The like results for `CCSc1cc(-c2cccnc2)cs1` were, in that order, 46 µM and 33 µM.
For the molecule `CCSc1cc(-c2ccccc2)cs1`, the EC50 (commonly the midpoint of the concentration-response curve) in the assay on Haemonchus contortus [3] is “Not Active”.
Same read-out and setting: to `CSc1nc(-c2ccc(F)cc2)cn1C` belongs “Not Active”.
`CSc1scc(-c2ccc(F)cc2)c1Br`: the concentration for a half-maximal effect (EC50) in the assay with Haemonchus contortus [1] was above 200 µM; in the assay with Haemonchus contortus [2], 17 µM.
For `CNc1nc(-c2ccc(F)cc2)cs1`, in that order: 98 µM and 64 µM.
With `CSc1cc(-c2ccc(F)cc2)cs1`, the EC50 is above 200 µM in the assay on Haemonchus contortus [1] and 68 µM in the assay on Haemonchus contortus [2].
For `CSc1scc(-c2ccc(F)cc2)c1C#N`, in that order: above 200 µM and 28 µM.
In the case of `CSc1ccc(-c2ccc(F)cc2)cc1C#N`, the EC50 entry with Haemonchus contortus [3] is recorded as “Not Active”.
The same measure, in the same setting: to `CSc1ccc(-c2ccc(F)cc2)cc1` belongs “Not Active”.
Take `CCSc1cc(-c2cccc(C#N)c2)cs1`: the EC50 was above 200 µM with Haemonchus contortus [1] and 189 µM in the assay on Haemonchus contortus [2].
With `CCOc1scc(-c2ccc(F)cc2)c1C#N`, in the assay on Haemonchus contortus [3], the half-maximal effective concentration (EC50) result is “Not Active”.
With `CSc1nc(-c2ccc(F)cc2)c[nH]1`, the EC50 result in the assay with Haemonchus contortus [3] is “Not Active”.
For the molecule `CS(=O)(=O)c1scc(-c2ccc(F)cc2)c1C#N`, the concentration for a half-maximal effect (EC50) result in the assay with Haemonchus contortus [3] is “Not Active”.
As for `CCSc1cc(-c2cccs2)cs1`, the concentration for a half-maximal effect (EC50) with Haemonchus contortus [1] is above 200 µM; with Haemonchus contortus [2], 161 µM.
In the case of `N#Cc1cscc1-c1ccc(F)cc1`, the EC50 entry in the assay on Haemonchus contortus [3] was “Not Active”.
Turning to `CSc1cccc(-c2ccc(F)cc2)c1`, in the assay on Haemonchus contortus [3], the EC50 result is reported as “Not Active”.
Same read-out and setting: to `CSc1cc(-c2ccc(F)cc2)co1` belongs “Not Active”; to `CC(=O)c1cc(-c2ccc(F)cc2)cs1`, “Not Active”.
For the molecule `CCSc1c(C#N)c(-c2ccc(F)cc2)cn1C`, the EC50 entry in the assay on Haemonchus contortus [4] and in the assay on Haemonchus contortus [3] was “Not Active” throughout.
Consider `CCc1cc(-c2ccc(F)cc2)cs1`, for which, in the assay with Haemonchus contortus [3], the half-maximal effective concentration (EC50) entry is on record as “Not Active”.
The same measure, in the same setting: next, `CNc1scc(-c2ccc(F)cc2)c1C#N`: “Not Active”.
As to `CCSc1nc(-c2ccccc2)cs1`, the EC50 in the assay with Haemonchus contortus [1] is above 200 µM; in the assay on Haemonchus contortus [2], 32 µM.
On to `CSc1nc(-c2ccccc2)cs1`, for which the results for the half-maximal effective concentration (EC50) in the assay with Haemonchus contortus [1] and in the assay on Haemonchus contortus [2] were 82 µM and 190 µM, respectively.
The like results for `CCSc1scc(-c2ccc(F)cc2)c1C#N` were, in that order, above 200 µM and 6 µM.
As to `CSc1c(C#N)c(-c2ccc(F)cc2)cn1C`, the 50% effective concentration (EC50) in the assay on Haemonchus contortus [1] is above 200 µM; in the assay on Haemonchus contortus [2], 175 µM.
The like results for `CCSc1cc(-c2ccc(F)cc2)cs1` were, in that order, above 200 µM and 12 µM.
As for `CCNc1nc(-c2ccccc2)cs1`, the half-maximal effective concentration (EC50) in the assay with Haemonchus contortus [1] was determined as 162 µM; in the assay on Haemonchus contortus [2] it was 102 µM.
Take `N#Cc1c(-c2ccc(F)cc2)csc1N`: the EC50 entry in the assay on Haemonchus contortus [3] is “Not Active”.
Still for that read-out and setting: to `CSc1scc(-c2ccc(F)cc2)c1[N+](=O)[O-]` belongs “Not Active”.
For `CCSc1cc(-c2ccc(F)c(F)c2)cs1`, the EC50 in the assay on Haemonchus contortus [1] was above 200 µM; in the assay with Haemonchus contortus [2] it was 80 µM.
`c1ccc([C@H]2CN3CCSC3=N2)cc1` [LEVAMISOLE]: the results for the EC50 with Haemonchus contortus [1] and in the assay on Haemonchus contortus [2] were 18 µM and 15 µM, respectively.
